Measured values as given in article PMC552956 (Nucleic Acids Research, 2005).
Where “and” joins values, the source holds several entries; their conditions need not be identical. Equal entries are not always repeated. Entries after “also recorded” stand apart in the source; their conditions may differ.

Experiments:
[1] = biological target: HIV-2 RT-associated RNase H (Human immunodeficiency virus type 2 subtype A, UniProt P04584); test: RNase H activity on fluorescent RNA/DNA hybrid, HIV-2 RT; type: biochemical; settings: for IC50 HIV-2 RT: RNase H activity, triplicate assays
Method in brief: (§1)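 RNase H cleavage of a fluorescent RNA/DNA hybrid was measured with recombinant E. coli-expressed RT (wild-type p66/p51 for HIV-1; same expression system for HIV-2). Test compound, from a 20 mM DMSO stock, was tested in 2-fold dilutions from 100 μM to […]. Fluorescence was read every 40 s over 30 min. Rates came from the linear portion of the curves, and dose–response curves were fitted. Assays were run in triplicate.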

human RNase H = biological target: T1, human RNase H (Homo sapiens, UniProt O60930); test: RNase H activity on fluorescent RNA/DNA hybrid, human RNase H; type: biochemical
T1 sequence (O60930 1-286): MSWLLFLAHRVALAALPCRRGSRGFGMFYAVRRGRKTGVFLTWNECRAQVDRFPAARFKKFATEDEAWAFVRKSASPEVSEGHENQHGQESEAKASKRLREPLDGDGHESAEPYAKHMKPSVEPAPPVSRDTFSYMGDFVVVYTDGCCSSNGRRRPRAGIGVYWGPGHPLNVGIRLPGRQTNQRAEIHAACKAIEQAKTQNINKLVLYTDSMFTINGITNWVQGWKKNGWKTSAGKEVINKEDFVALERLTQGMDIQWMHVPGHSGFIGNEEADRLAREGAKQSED

E.coli RNase HI = biological target: T2, E.coli RNase HI (Escherichia coli, UniProt P0A7Y4); test: RNase H activity on fluorescent RNA/DNA hybrid, E.coli RNase H; type: biochemical; settings: for IC50: IC50 E.c. Rnase H
T2 sequence (P0A7Y4 1-155): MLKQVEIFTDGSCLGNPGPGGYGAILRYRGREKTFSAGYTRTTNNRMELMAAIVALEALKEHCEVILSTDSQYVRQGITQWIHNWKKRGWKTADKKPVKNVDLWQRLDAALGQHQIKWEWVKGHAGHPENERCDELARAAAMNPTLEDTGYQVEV

[2] = biological target: HIV-1 RT-associated RNase H (Human immunodeficiency virus type 1 group M subtype B, UniProt P04585); test: RNase H activity on fluorescent RNA/DNA hybrid, HIV-1 RT; type: biochemical; settings: for IC50: IC50 HIV-1 RT; for IC50 / IC50 HIV-1 RT: RNase H activity, triplicate assays
Method in brief: as §1

12mer RNA/DNA hybrid = test: Surface plasmon resonance binding to immobilized RNA/DNA hybrid; settings: SPR; for binding to RNA/DNA hybrid substrate: concentration range of 50 nM–10 mM
HIV-1 RT DNA polymerase = HIV-1 RT DNA polymerase (Human immunodeficiency virus type 1 group M subtype B, UniProt P04585); test: DNA-dependent DNA polymerase activity of HIV-1 RT; type: biochemical; settings: single concentration of 50 μM
HIV-1 infection = test: Cellular models of HIV-1 infection; type: cell-based
HIV-2 RT DNA polymerase = HIV-2 RT DNA polymerase (Human immunodeficiency virus type 2 subtype A, UniProt P04584); test: DNA polymerase activity of HIV-2 RT; type: biochemical; settings: 50 μM
[3] = biological target: HIV-1 RT RNase H activity (Human immunodeficiency virus type 1 group M subtype B, UniProt P04585); test: HIV-1 RT-catalyzed polypurine tract; type: biochemical; settings: single concentration of 50 μM
Method in brief: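 Recombinant wild-type p66/p51 HIV-1 RT was expressed in E. coli. The substrate was a 5′[32P]-labeled HIV-1 PPT RNA primer, extended at its 3′ end by five deoxynucleotides, hybridized to its DNA complement. Test compound was diluted from a 20 mM DMSO stock into reaction buffer and tested at 50 μM. Controls were no inhibitor and DMSO alone. PPT hydrolysis products were assessed qualitatively.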

Sequence of HIV-2 RT-associated RNase H (P04584 613-1171 limits assumed): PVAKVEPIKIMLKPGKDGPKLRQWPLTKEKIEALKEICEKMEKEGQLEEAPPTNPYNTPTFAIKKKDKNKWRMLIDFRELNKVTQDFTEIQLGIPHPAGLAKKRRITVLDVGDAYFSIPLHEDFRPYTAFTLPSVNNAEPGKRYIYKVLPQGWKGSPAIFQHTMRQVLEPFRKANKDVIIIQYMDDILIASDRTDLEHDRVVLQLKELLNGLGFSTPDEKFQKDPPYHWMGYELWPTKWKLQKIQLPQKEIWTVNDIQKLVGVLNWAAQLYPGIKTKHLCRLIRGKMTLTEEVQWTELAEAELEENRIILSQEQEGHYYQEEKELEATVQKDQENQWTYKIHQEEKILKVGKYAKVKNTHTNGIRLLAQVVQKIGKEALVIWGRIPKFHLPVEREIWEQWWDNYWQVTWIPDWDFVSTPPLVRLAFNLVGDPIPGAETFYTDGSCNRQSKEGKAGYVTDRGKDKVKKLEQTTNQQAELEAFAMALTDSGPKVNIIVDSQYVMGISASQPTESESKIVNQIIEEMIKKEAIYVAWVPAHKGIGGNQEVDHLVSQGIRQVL
Sequence of HIV-2 RT-associated RNase H (P04584 613-1051 partner limits assumed): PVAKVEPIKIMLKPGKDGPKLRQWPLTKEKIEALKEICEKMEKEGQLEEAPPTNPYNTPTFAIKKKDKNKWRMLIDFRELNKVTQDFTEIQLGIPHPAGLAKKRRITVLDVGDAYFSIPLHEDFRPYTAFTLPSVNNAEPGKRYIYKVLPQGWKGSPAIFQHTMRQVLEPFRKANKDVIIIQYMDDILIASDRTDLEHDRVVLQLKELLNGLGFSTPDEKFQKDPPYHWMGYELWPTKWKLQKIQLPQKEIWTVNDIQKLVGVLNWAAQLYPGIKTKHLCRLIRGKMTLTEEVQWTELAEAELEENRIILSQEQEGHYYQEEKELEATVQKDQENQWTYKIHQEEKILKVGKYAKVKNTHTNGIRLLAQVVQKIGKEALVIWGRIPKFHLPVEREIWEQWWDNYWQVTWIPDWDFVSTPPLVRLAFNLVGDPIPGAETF
Sequence of HIV-2 RT DNA polymerase (P04584 613-1171 limits assumed): as the sequence (P04584 613-1171 limits assumed) above
Sequence of HIV-2 RT DNA polymerase (P04584 613-1051 partner limits assumed): as the sequence (P04584 613-1051 partner limits assumed) above

With CC(C)=CCc1ccc(=O)c(O)cc1C(C)C [Nootkatin, 2-hydroxy-5-(3-methyl-2-butenyl)-4-(1-methylethyl)-2,4,6-cycloheptatrien-1-one] the IC50 [1] was over 100 µM, the IC50 (human RNase H) was 25 µM and the IC50 (E.coli RNase HI; triplicate assays) was over 100 µM. The IC50 [2] was over 100 µM.

O=c1cccccc1O [Tropolone, 2-hydroxy-2,4,6-cycloheptatrien-1-one] gave an IC50 [1] of over 100 µM, an IC50 (human RNase H) of 3 µM and an IC50 (E.coli RNase HI; triplicate assays) of over 100 µM. It also gave an IC50 [2] of over 100 µM.

Work on CC[n+]1c(-c2ccccc2)c2cc(N)ccc2c2ccc(N)cc21 [ethidium bromide, reference compound] yielded a Kd (12mer RNA/DNA hybrid; read-out: Kd for intercalation into RNA/DNA hybrid, 25°C) of about 1.5 µM.

For CC(C)c1ccccc(=O)c1O [α-Thujaplicin, 2-hydroxy-3-(1-methylethyl)-2,4,6-cycloheptatrien-1-one], the “binding to RNA/DNA hybrid substrate” value (12mer RNA/DNA hybrid) was “do not bind”, the IC50 [1] was 33 µM and the IC50 (human RNase H) was 12 µM. It also gave an IC50 (E.coli RNase HI; triplicate assays) of over 100 µM and an IC50 [2] of 50 µM.

With CC(C)c1cccc(=O)c(O)c1 [β-Thujaplicin, 2-hydroxy-4-(1-methylethyl)-2,4,6-cycloheptatrien-1-one] the “binding to RNA/DNA hybrid substrate” value (12mer RNA/DNA hybrid) was “do not bind”, the IC50 [1] was over 100 µM and the “IC50 HIV-2 RT” value [1] was “completely inactive”. The IC50 (human RNase H) was over 100 µM, the “IC50 Hu Rnase H” value (human RNase H; triplicate assays) was “completely inactive” and the IC50 (E.coli RNase HI; triplicate assays) was over 100 µM. For the same compound, the “IC50 E.c. Rnase H” value (E.coli RNase HI; triplicate assays) was “completely inactive”, the IC50 [2] was over 100 µM and the “IC50 HIV-1 RT” value [2] was “completely inactive”.

For CC(C)c1ccc(O)c(=O)c(O)c1 [β-Thujaplicinol, 2,7-dihydroxy-4-1(methylethyl)-2,4,6-cycloheptatrien-1-one], the “inhibition of DNA-dependent DNA polymerase activity of HIV-1 RT” value (HIV-1 RT DNA polymerase) was “failed to inhibit; also recorded: without affecting; also recorded: do not inhibit; also recorded: unaffected”, the “activity in cellular models of HIV-1 infection” value (HIV-1 infection) was “inactive” and the “binding to RNA/DNA hybrid substrate” value (12mer RNA/DNA hybrid) was “do not bind”. The “inhibition of DNA polymerase activity of HIV-2 RT” value (HIV-2 RT DNA polymerase) was “without affecting; also recorded: unaffected”, the IC50 [1] was 0.77 µM and the “E.coli RNase H less sensitive than HIV-1 RNase H” value (E.coli RNase HI) was about 250 fold. The IC50 (E.coli RNase HI; triplicate assays) was ~50 µM and 50 µM, the Ki [2] was 0.2 ± 0.07 µM and the IC50 [2] was 0.2 µM and 0.21 µM. For the same compound, the “mode of inhibition of HIV-1 RT/RNase H” value ([2]; non-linear fitting) was “mixed-type inhibition” and the “inhibition of PPT processing” value [3] was “almost complete inhibition”.

CC(C)c1ccc(O)c(=O)cc1 [γ-Thujaplicin, 2-hydroxy-5-1(methylethyl)-2,4,6-cycloheptatrien-1-one] was tested, and the IC50 [1] was over 100 µM, the “IC50 HIV-2 RT” value [1] was “failed to inhibit” and the IC50 (human RNase H) was 2 µM. The IC50 (E.coli RNase HI; triplicate assays) was over 100 µM, the IC50 [2] was over 100 µM and the “IC50 HIV-1 RT” value [2] was “failed to inhibit”.
